# Activity calls are given as the source filed them. The calls are words filed in the database; no cut-off is given here.
# What was measured:
# [1] = Antioxidant activity assessed as DPPH scavenging activity after 4 hrs […]; assay type: functional
# [2] = tested on: HUVEC; assay: Cytoprotective activity against H2O2-induced cell injury in HUVEC cells; assay type: functional, cell-based; conditions: Homo sapiens
# In short: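 Cytoprotection was measured in human umbilical vein endothelial cells (HUVEC) injured with hydrogen peroxide and reported as EC50.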
# [3] = tested on: HUVEC; assay: Cytoprotective activity against H2O2-induced cell injury in HUVEC cells at 5 ug/mL after 4 hrs […]; assay type: functional, cell-based; conditions: Homo sapiens
# [4] = Antioxidant activity assessed as DPPH scavenging activity at 100 ug/mL; assay type: functional
SMILES,IC50 [1] [µM],EC50 [2] [µM],Activity [3],Activity [4]
Oc1ccc(Cc2ccc(Cl)cc2)cc1O,202,8.8,,
Oc1ccc(Cc2c(Cl)c(O)c(O)c(O)c2Cl)cc1O,102,,inactive,
COc1ccc(Cc2cc(OC)c(OC)cc2Br)cc1Br,,,inactive,inactive
COc1ccc(Cc2c(Br)c(OC)c(OC)c(OC)c2Br)cc1OC,,,inactive,inactive
COc1ccc(Br)cc1Cc1cc(OC)c(OC)cc1Br,,,inactive,inactive
O=C(c1cc(Br)ccc1O)c1cc(O)c(O)cc1Br,79.6,0.4,,
O=C(c1ccc(O)c(Br)c1)c1cc(O)c(O)cc1Br,61.6,2,,
Oc1cc(Cc2ccccc2)c(Br)c(Br)c1O,88,3.9,,
O=C(c1ccc(O)c(O)c1)c1c(Br)c(O)c(O)c(O)c1Br,96.2,,inactive,
COc1cc(Cc2ccccc2)c(Br)c(Br)c1OC,,,inactive,inactive
COc1ccc(C(=O)c2c(Br)c(OC)c(OC)c(OC)c2Br)cc1OC,,,inactive,inactive
COc1cc(Br)c(C(=O)c2ccccc2)cc1OC,,,inactive,inactive
O=C(c1cccc(Cl)c1)c1ccc(O)c(O)c1,110,5,,
COc1ccc(C(=O)c2c(Cl)c(OC)c(OC)c(OC)c2Cl)cc1OC,,,inactive,inactive
COc1ccc(C(=O)c2ccccc2)cc1OC,,,inactive,inactive
COc1ccc(Cc2c(Cl)c(OC)c(OC)c(OC)c2Cl)cc1OC,,,inactive,inactive
COc1ccc(Cc2ccc(Cl)cc2)cc1OC,,,inactive,inactive
COc1ccc(C(=O)c2ccc(Cl)cc2)cc1OC,,,inactive,inactive
O=C(c1ccc(O)c(O)c1)c1c(Cl)c(O)c(O)c(O)c1Cl,87.3,,inactive,

SMILES,IC50 [1] [µM],EC50 [2] [µM],Activity [3],Activity [4]
COc1cc(Br)c(Cc2ccccc2)cc1OC,,,inactive,inactive
Oc1cc(Br)c(Cc2cc(Br)ccc2O)cc1O,88.5,1.1,,
O=c1c(O)c(-c2ccc(O)c(O)c2)oc2cc(O)cc(O)c12 [QUERCETIN],,18,,
COc1cc(Br)c(C(=O)c2cc(Br)ccc2OC)cc1OC,,,inactive,inactive
COc1ccc(Cc2cccc(Cl)c2)cc1OC,,,inactive,inactive
Oc1cc(Br)c(Cc2ccccc2)cc1O,164,12.2,,
Oc1ccc(Cc2ccccc2Cl)cc1O,131,,inactive,
O=C(c1ccc(O)c(O)c1)c1ccccc1Cl,113,,inactive,
Oc1ccc(Cc2c(Br)c(O)c(O)c(O)c2Br)cc1O,84.2,,inactive,
Oc1ccc(Cc2cccc(Cl)c2)cc1O,223,,inactive,
COc1ccc(C(=O)c2cc(OC)c(OC)cc2Br)cc1Br,,,inactive,inactive
Oc1cc(Br)c(Cc2ccc(O)c(Br)c2)cc1O,87.4,13,,
COc1ccc(Cc2ccccc2Cl)cc1OC,,,inactive,inactive
O=C(c1ccc(Cl)cc1)c1ccc(O)c(O)c1,103,8.9,,
O=C(c1ccccc1)c1cc(O)c(O)c(Br)c1Br,87.7,0.8,,
O=C(c1ccccc1)c1cc(O)c(O)cc1Br,84,11.5,,
COc1cc(C(=O)c2ccccc2)c(Br)c(Br)c1OC,,,inactive,inactive
Cc1cc(C(C)(C)C)c(O)c(C(C)(C)C)c1 [BUTYLATED HYDROXYTOLUENE],169,,,

# — ChEMBL document CHEMBL1177806, “Synthesis and biological activity of halophenols as potent antioxidant and cytoprotective agents” (Bioorg Med Chem Lett, 2010)
